From ChEMBL document CHEMBL3860088, “Design, synthesis, and evaluation of novel porcupine inhibitors featuring a fused 3-ring system based on the 'reversed' amide scaffold” (Bioorg Med Chem, 2016)
Activity calls are given as the source filed them. The calls are words filed in the database; no cut-off is given here.

Tests used:
[1] = biological target: T1, Protein-serine O-palmitoleoyltransferase porcupine (Mus musculus, UniProt Q9JJJ7); assay: Inhibition of porcupine in mouse L Wnt3A cells co-cultured with HEK293 cells after 48 hrs by Super-top flash reporter gene assay; assay type: cell-based
T1 sequence (Q9JJJ7 whole entry): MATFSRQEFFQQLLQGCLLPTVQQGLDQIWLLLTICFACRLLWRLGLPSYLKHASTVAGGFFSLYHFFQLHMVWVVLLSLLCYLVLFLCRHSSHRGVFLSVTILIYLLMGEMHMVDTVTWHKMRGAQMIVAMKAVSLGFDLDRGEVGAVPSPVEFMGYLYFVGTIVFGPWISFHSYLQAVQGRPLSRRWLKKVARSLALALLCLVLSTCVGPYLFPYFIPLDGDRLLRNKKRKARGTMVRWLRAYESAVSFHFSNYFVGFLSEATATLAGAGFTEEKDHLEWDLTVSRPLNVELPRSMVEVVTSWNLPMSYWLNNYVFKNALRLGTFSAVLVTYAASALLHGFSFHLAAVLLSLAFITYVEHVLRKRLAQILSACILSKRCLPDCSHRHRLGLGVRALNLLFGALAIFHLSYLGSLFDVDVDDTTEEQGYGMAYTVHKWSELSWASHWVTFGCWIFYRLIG
In short: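 Readout was luminescence inhibition in a co-culture of Wnt-producing LWnt3A cells with Wnt-responding HEK293 cells. Values are geometric means of at least two runs ± SEM, with a reference inhibitor run as a standard in every assay.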

[2] = biological target: T2, Protein-serine O-palmitoleoyltransferase porcupine (Homo sapiens) (UniProt Q9H237); assay: Inhibition of porcupine in HEK293T cells transfected with pLibin-WNT3A plasmid assessed as reduction in Wnt3A secretion into cell culture medium at 0.1 uM after 48 hrs by Western blot method; assay type: cell-based; conditions: HEK-293T
T2 sequence (whole entry): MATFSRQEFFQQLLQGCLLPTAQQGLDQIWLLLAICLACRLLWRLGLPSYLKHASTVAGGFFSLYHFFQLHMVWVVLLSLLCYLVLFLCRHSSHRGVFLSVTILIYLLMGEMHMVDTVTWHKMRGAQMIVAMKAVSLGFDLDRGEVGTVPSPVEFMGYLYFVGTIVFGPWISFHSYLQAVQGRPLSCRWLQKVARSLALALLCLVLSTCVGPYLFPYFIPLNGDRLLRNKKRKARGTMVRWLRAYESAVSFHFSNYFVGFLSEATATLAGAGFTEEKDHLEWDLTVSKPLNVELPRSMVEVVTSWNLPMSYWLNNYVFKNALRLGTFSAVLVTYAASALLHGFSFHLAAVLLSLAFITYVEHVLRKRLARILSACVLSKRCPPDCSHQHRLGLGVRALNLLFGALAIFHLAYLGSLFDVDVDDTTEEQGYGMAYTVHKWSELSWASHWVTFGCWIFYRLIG
In short: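 Cells were HEK293T transfected with pLinbin-Wnt3A plasmid or vehicle control, then exposed to compound (0.1 µM) or left untreated. After 48 h, Western blot was run on both the cell lysate and the culture medium to follow Wnt3A.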

Question: `Cc1cc(-c2ccc(CNC(=O)c3ccc4c(c3)oc3ccccc34)cc2)ccn1` was tested. Which IC50 [1] did it give?
Answer: 0.0091 µM

Question: For `Cc1cc(-c2ccc(CNC(=O)c3ccc4c(c3)[nH]c3ccccc34)cc2)ccn1`, which inhibition [2] is on record?
Answer: Active

Question: Which IC50 [1] does the source give for `Cc1cc(-c2ccc(CNC(=O)c3ccc4c(c3)[nH]c3ccccc34)nc2)ccn1` here?
Answer: 0.018 µM

Question: How did the IC50 [1] turn out when `O=C(NCc1ccc2c(c1)Cc1ccccc1-2)c1ccc(-c2ccccc2)cc1` was run?
Answer: > 1 µM

Question: Which IC50 [1] does the source give for `Cc1cc(-c2ncc(CNC(=O)c3ccc4c(c3)C(F)(F)c3ccccc3-4)cc2F)ccn1` here?
Answer: 0.016 µM

Question: How did the IC50 [1] turn out when `Cc1cc(-c2ncc(CNC(=O)c3ccc4c(c3)C(=O)c3ccccc3-4)cc2F)ccn1` was run?
Answer: 0.044 µM

Question: With `N#Cc1ccc2cc(CNC(=O)c3ccc4c(c3)[nH]c3ccccc34)ccc2c1` as the compound, how does the IC50 [1] read?
Answer: 0.013 µM

Question: With `Cc1cc(-c2ncc(CNC(=O)c3ccc4c(c3)Cc3ccccc3-4)cc2F)ccn1` as the compound, how does the IC50 [1] read?
Answer: 0.0092 µM

Question: `O=C(NCc1ccc2c(c1)oc1ccccc12)c1ccc(-c2cnccn2)cc1` was tested. Which IC50 [1] did it give?
Answer: 0.701 µM

Question: For `O=C(NCc1ccc(-n2ccnc2)cc1)c1ccc2c(c1)[nH]c1ccccc12`, which IC50 [1] is on record?
Answer: 0.314 µM

Question: How did the IC50 [1] turn out when `Cc1cc(-c2ccc(CNC(=O)c3ccc(-c4ccccc4)cc3)cc2)ccn1` was run?
Answer: 0.001 µM

Question: `O=C(NCc1ccc2c(c1)Cc1ccccc1-2)c1ccc(-c2cnccn2)cc1` was tested. Which IC50 [1] did it give?
Answer: > 1 µM

Question: How did the IC50 [1] turn out when `Cc1cc(-c2ccc(CNC(=O)c3ccc4c5ccccc5n(C)c4c3)cc2)ccn1` was run?
Answer: > 1 µM

Question: `Cn1nccc1-c1ccc(CNC(=O)c2ccc3c(c2)[nH]c2ccccc23)cc1` was tested. Which IC50 [1] did it give?
Answer: 0.13 µM

Question: For `O=C(NCc1ccc(-c2ccncc2)cc1)c1ccc2c(c1)[nH]c1ccccc12`, which IC50 [1] is on record?
Answer: 0.018 µM
